Measurements from ChEMBL document CHEMBL4831496, “Noncovalent EGFR T790M/L858R inhibitors based on diphenylpyrimidine scaffold: Design, synthesis, and bioactivity evaluation for the treatment of NSCLC” (Eur J Med Chem, 2021).
Active and inactive are the calls of the source. The rule behind the calls is not given here.

Key:
[1] = target: Epidermal growth factor receptor (Homo sapiens, UniProt P00533); assay: Inhibition of wild type EGFR (unknown origin) measured after 60 mins by ADP-Glo kinase based luminescence assay
Sequence of Epidermal growth factor receptor (P00533 whole entry): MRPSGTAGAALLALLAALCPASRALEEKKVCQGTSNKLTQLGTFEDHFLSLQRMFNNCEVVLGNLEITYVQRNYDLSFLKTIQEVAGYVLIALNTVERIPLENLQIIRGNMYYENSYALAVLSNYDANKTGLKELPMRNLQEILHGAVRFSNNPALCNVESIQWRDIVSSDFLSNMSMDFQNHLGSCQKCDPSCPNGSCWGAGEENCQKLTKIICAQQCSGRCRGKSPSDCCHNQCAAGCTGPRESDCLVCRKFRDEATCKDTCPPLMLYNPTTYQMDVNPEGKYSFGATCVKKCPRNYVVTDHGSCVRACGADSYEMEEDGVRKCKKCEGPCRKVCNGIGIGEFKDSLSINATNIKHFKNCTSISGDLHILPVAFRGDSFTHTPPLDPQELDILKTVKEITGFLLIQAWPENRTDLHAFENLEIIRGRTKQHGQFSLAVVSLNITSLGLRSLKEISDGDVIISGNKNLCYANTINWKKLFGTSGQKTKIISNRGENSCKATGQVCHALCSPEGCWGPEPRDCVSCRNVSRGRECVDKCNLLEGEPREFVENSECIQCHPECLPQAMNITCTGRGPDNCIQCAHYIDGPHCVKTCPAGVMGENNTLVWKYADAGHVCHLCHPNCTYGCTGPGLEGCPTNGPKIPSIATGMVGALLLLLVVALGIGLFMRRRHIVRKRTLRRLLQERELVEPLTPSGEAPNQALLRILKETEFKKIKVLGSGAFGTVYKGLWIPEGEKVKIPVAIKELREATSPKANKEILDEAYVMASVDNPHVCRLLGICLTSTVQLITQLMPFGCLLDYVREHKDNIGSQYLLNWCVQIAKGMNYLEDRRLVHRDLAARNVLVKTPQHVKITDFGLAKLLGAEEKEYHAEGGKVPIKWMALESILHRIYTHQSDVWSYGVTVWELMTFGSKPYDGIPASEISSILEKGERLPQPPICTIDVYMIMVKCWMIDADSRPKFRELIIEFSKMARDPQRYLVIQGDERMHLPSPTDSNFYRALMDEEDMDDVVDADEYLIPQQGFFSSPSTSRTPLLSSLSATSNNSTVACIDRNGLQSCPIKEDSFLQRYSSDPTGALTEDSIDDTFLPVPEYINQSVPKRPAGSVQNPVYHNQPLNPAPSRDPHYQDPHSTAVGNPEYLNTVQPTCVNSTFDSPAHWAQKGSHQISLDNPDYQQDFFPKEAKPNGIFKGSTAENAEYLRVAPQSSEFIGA

NCI-H1975 [2] = assay: Antiproliferative activity against human NCI-H1975 cells harboring EGFR L858R/T790M mutant assessed as reduction in cell viability incubated for 72 hrs by CCK8 assay; format: functional, cell-based; conditions: NCI-H1975, 72 h
In short: (§1)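 Cells kept as monolayers at 37 °C, 5% CO2, seeded 3000-4000/well for 12 h, then exposed to compounds for 72 h. CCK-8 added for 1-2 h at 37 °C, absorbance read at 450 nm. Each dose run in triplicate, experiment repeated at least three times. IC50 taken from dose-response curves.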

NCI-H1975 [3] = assay: Induction of apoptosis in human NCI-H1975 cells assessed as late apoptotic cells at 0.5 uM incubated for 48 hrs by AnnexinV/FITC and propidium iodide staining based flow cytometry analysis (reference value: 0.73%); format: functional
NCI-H1975 [4] = assay: Induction of cell cycle arrest in human NCI-H1975 cells assessed as accumulation of cells at G0/G1 phase at 0.125 uM incubated for 48 hrs by propidium iodide staining based flow cytometry analysis (reference value: 58.05%); format: functional
[5] = Elimination half life in Sprague-Dawley rat at 25 mg/kg, iv measured for 24 hrs by LC-MS/MS analysis; format: ADME, organism-based; conditions: in vivo, read-out: beta t1/2 (converted)
In short: (§2)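 Male Sprague-Dawley rats (200 ± 20 g), acclimatised 1 week at 25 ± 2 °C, 50-60% RH; six rats given 25 mg/kg by tail vein. Retro-orbital blood into heparin at 10, 20, 40 min and 1, 2, 3, 4, 6, 8, 12, 24 h. Plasma ethyl acetate-extracted and quantified by LC-MS/MS, transition m/z 485.3/452.3.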

NCI-H1975 [6] = assay: Induction of cell cycle arrest in human NCI-H1975 cells assessed as accumulation of cells at G2/M phase at 0.125 uM incubated for 48 hrs by propidium iodide staining based flow cytometry analysis (reference value: 30.23%); format: functional
NCI-H1975 [7] = assay: Induction of cell cycle arrest in human NCI-H1975 cells assessed as accumulation of cells at G0/G1 phase at 2 uM incubated for 48 hrs by propidium iodide staining based flow cytometry analysis (reference value: 58.05%); format: functional
NCI-H1975 [8] = assay: Induction of morphological changes in human NCI-H1975 cells assessed as increase in fusiform and sickle cell type abnormal cells at 0.5 to 2 uM incubated for 48 hrs by DAPI staining based fluorescence microscopic analysis; format: functional; conditions: dose 0.5-2 µM
In short: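 H1975 cells seeded at about 2 × 10⁵/well for 12 h, then treated. Cells fixed in 10% formaldehyde for 10 min, stained with DAPI for 10 min at room temperature and examined by fluorescence microscopy. Cell shape was also viewed under natural light.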

ASPC1 = assay: Antiproliferative activity against human ASPC1 cells assessed as reduction in cell viability incubated for 72 hrs by CCK8 assay; format: functional, cell-based; conditions: ASPC1, 72 h; in short: as §1
NCI-H1975 [9] = assay: Induction of apoptosis in human NCI-H1975 cells assessed as early apoptotic cells at 2 uM incubated for 48 hrs by AnnexinV/FITC and propidium iodide staining based flow cytometry analysis (reference value: 1.39%); format: functional
Homo sapiens = organism: Homo sapiens; assay: Selectivity index, ratio of IC50 for wild type EGFR (unknown origin) to IC50 for EGFR L858R/T790M double mutant (unknown origin)
[10] = AUC (0 to t) in Sprague-Dawley rat at 25 mg/kg, iv measured for 24 hrs by LC-MS/MS analysis; format: ADME, organism-based; design: dose 25 mg/kg, time 24 hrs; conditions: in vivo; in short: as §2
NCI-H23 = assay: Antiproliferative activity against human NCI-H23 cells harboring KRAS mutant assessed as reduction in cell viability incubated for 72 hrs by CCK8 assay; format: functional, cell-based; conditions: NCI-H23, 72 h; in short: as §1
NCI-H1975 [11] = assay: Induction of apoptosis in human NCI-H1975 cells assessed as late apoptotic cells at 0.125 uM incubated for 48 hrs by AnnexinV/FITC and propidium iodide staining based flow cytometry analysis (reference value: 0.73%); format: functional

IC50 [1]: 47.7 nM
IC50 (NCI-H1975 [2]): 97.8 nM
half-life [5]: 9.51 h
IC50 (ASPC1): 169 nM
Ratio IC50 (Homo sapiens): 43.4
AUC(0-t) at 24 h [10]: 37600 ng·h/mL
IC50 (NCI-H23): 625 nM
SMILES: O=C(NO)c1ccccc1Nc1nc(Nc2ccc(OCCN3CCOCC3)cc2)ncc1Cl
Activity (NCI-H1975 [3]): 0.56%
Activity (NCI-H1975 [4]): 20.25%
Activity (NCI-H1975 [6]): 64.66%
Activity (NCI-H1975 [7]): 57.28%
Activity (NCI-H1975 [8]): Active
Activity (NCI-H1975 [9]): 90.55%
Activity (NCI-H1975 [11]): 0.31%
